Laboratory results taken from ChEMBL document CHEMBL4342473, “Lead Optimization of Benzoxazolone Carboxamides as Orally Bioavailable and CNS Penetrant Acid Ceramidase Inhibitors” (J Med Chem, 2020).
Activity calls are given as the source filed them. The calls are words filed in the database; no cut-off is given here.

Tests used:
[1] = Microsomal stability in mouse liver microsomes assessed as parent compound remaining at 4.6 uM preincubated for 15 mins followed by NADPH addition and measured after 60 mins by LC-MS/MS analysis; type: ADME, Microsome; conditions: read-out: Stability
Method in brief: (§1)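 Mouse liver microsome stability; half-life and % parent remaining at 60 min; mean of at least two independent experiments, each in two technical replicates.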

[2] = molecular target: T1, Acid ceramidase (Homo sapiens) (UniProt Q13510); assay: Inhibition of human acid ceramidase expressed in HEK293 cells up to 10 uM using Rbm14-12 as substrate preincubated for 10 mins followed by substrate addition and measured after 3 hrs by fluorescence assay; type: cell-based
T1 sequence (whole entry): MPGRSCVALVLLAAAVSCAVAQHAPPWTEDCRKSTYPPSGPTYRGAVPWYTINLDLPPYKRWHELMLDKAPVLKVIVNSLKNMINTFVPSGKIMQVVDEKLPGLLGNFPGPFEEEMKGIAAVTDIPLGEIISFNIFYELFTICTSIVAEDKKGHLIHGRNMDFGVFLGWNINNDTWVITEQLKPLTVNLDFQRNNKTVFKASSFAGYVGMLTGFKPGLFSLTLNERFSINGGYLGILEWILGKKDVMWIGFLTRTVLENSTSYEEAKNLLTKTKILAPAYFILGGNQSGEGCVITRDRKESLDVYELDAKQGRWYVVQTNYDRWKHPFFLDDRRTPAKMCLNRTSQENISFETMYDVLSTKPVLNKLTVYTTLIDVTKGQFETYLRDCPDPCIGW

[3] = molecular target: T1, Acid ceramidase (Homo sapiens); assay: Inhibition of human acid ceramidase expressed in HEK293 cells at 1 uM using Rbm14-12 as substrate preincubated for 10 mins followed by substrate addition and measured after 3 hrs by fluorescence assay; type: cell-based
[4] = molecular target: T1, Acid ceramidase (Homo sapiens); assay: Inhibition of human acid ceramidase expressed in HEK293 cells at 10 uM using Rbm14-12 as substrate preincubated for 10 mins followed by substrate addition and measured after 3 hrs by fluorescence assay; type: cell-based
[5] = Half life in mouse liver microsomes at 4.6 uM preincubated for 15 mins followed by NADPH addition and measured up to 60 mins by LC-MS/MS analysis; type: ADME, Microsome; method in brief: as §1

SMILES | inhibition [2] | half-life at 4.6 µM [5] | other results
CCCCCNC(=O)n1c(=O)oc2cc(C3CCN(C)CC3)ccc21 | – | – | remaining at 1 h, 4.6 µM [1]: 60%
O=C1C(=O)N(C(=O)NCCCCc2ccccc2)c2ccccc21 | inactive | – | –
CN1CCC(c2ccc3[nH]c(=O)oc3c2)CC1 | – | – | inhibition [3]: inactive; inhibition [4]: inactive
O=C1Cc2ccccc2N1C(=O)NCCCCc1ccccc1 | inactive | – | –
O=C(NCCCCc1ccccc1)n1c2c(oc1=O)CCNC2 | – | < 15 min | –
O=C(NCCCCc1ccccc1)n1c2c(oc1=O)CNCC2 | – | < 15 min | –
